# Source: ChEMBL document CHEMBL1126643, “Synthesis and evaluation of 2-pyridinone derivatives as HIV-1-specific reverse transcriptase inhibitors. 4. 3-[2-(Benzoxazol-2-yl)ethyl]-5-ethyl-6-methylpyridin-2(1H)-one and analogues” (J Med Chem, 1993)
# Columns and labels:
# [1] = target: Human immunodeficiency virus type 1 reverse transcriptase (Human immunodeficiency virus 1) (UniProt Q72547); experiment: Cell culture inhibitor concentration required to inhibit the spread of HIV-1 strain III B infection in MT-4 human T-lymphoid cells; type: functional, cell-based
# [2] = target: T1, Human immunodeficiency virus type 1 reverse transcriptase (Human immunodeficiency virus 1, UniProt Q72547); experiment: Tested for inhibition against HIV-1 RT (used (poly)rC-(oligo)dG as the template)
# [3] = target: T1, Human immunodeficiency virus type 1 reverse transcriptase; experiment: Inhibition against HIV-1 RT (used (poly)rC-(oligo)dG as the template); not characterized
# [4] = Percent unbound determined for whole normal human plasma; type: functional
# Outline: (§1)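 Compound from 1 mM DMSO stock added to pH 7.4 phosphate/NaCl buffer with human plasma (10-fold diluted plasma), initial compound 10 μM; triplicate aliquots centrifuged through filter tubes, filtrate analysed by HPLC.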
# [5] = Plasma equilibrium dissociation constant was determined; type: functional, cell-free, Homo sapiens; outline: as §1
# [6] = Half life was determined; type: ADME; settings: 0.1 N HCl in 90% ethanol
# Outline: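 Acid hydrolysis: stock aliquot added to stirred ethanol/1 N HCl (8.9:1.0 mL) at 37 °C; aliquots withdrawn at intervals, quenched into pH 7.7 0.1 M MES buffer and analysed by HPLC.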
Structure (SMILES),IC50 [2] [µM],also measured
CCc1cc(SCc2nc3c(Cl)ccc(Cl)c3o2)c(O)nc1C,–,IC95 [1]: 0.05 µM
CCc1cc(CCc2nc3c(F)cccc3o2)c(S)nc1C,–,IC95 [1]: 0.1 µM
CCc1cc(CCc2nc3c(C)ccc(C)c3o2)c(S)nc1C,–,IC95 [1]: 0.2 µM
CCc1cc(CCc2nc3c(Cl)ccc(Cl)c3o2)c(=O)[nH]c1C,0.014,–
Cc1cc(CCc2nc3c(Cl)ccc(Cl)c3o2)c(=O)[nH]c1C,0.097,–
CCc1cc(NCC(=O)Nc2ccccc2O)c(O)nc1C,–,IC50 [3]: not characterized
CCc1cc(CCc2ccccc2)c(=O)[nH]c1C,50,–
CCc1cc(CCc2nc3cccc(F)c3o2)c(=S)[nH]c1C,0.043,–
CCCc1cc(CCc2nc3c(Cl)ccc(Cl)c3o2)c(=O)[nH]c1C,0.034,–
CCc1cc(CCc2nc3c(C)ccc(C)c3o2)c(O)nc1C,–,Unbound [4]: 0.2%; Kd [5]: 1.21 µM; IC95 [1]: 0.3 µM
CCc1cc(CCc2nc3c(C)ccc(C)c3o2)c(=S)[nH]c1C,0.052,–
Cc1nc(O)c(CCc2nc3ccccc3o2)cc1CO,3.4,–
CCc1cc(OCC(=O)Nc2ccccc2O)c(O)nc1C,–,IC50 [3]: not characterized
CCc1cc(CCc2nc3c(C)cccc3o2)c(O)nc1C,–,Unbound [4]: 0.4%; Kd [5]: 2.45 µM; IC95 [1]: 0.1 µM
CCc1c[nH]c(=O)c(CCc2nc3ccccc3o2)c1,0.177,–
CCc1cc(CCc2nc3ccc(C)cc3o2)c(=O)[nH]c1C,0.172,–
CCc1cc(CCc2cc3cnccc3o2)c(O)nc1C,13.5,–
CCc1cc(CCc2nc3c(Cl)cccc3o2)c(S)nc1C,0.03,–
CCc1cc(CCc2nc3c(F)cccc3o2)c(=S)[nH]c1C,0.013,–
CCc1cc(NCC(=O)Nc2c(O)cc(Cl)cc2Cl)c(O)nc1C,> 300,–
CCc1cc(CCc2nc3c(Cl)ccc(Cl)c3o2)c(S)nc1C,0.03,IC95 [1]: 0.1 µM
CCc1cc(CCc2nc3c(F)ccc(F)c3o2)c(=S)[nH]c1C,0.015,–
CCc1cc(SCc2nc3c(Cl)ccc(Cl)c3o2)c(=O)[nH]c1C,0.011,half-life [6]: 34 min

Structure (SMILES),IC50 [2] [µM],also measured
CCc1cc(CCC(=O)Nc2c(O)cc(Cl)cc2Cl)c(O)nc1C,> 300,–
CCC1=C(C)NC(N)C(CCc2nc3ccccc3o2)=C1 (stereo not drawn),100,–
Cc1[nH]c(=O)c(CCc2nc3ccccc3o2)cc1C(C)C,0.048,–
CCc1cc(CCc2nc3cc(F)ccc3o2)c(=O)[nH]c1C,1.7,–
CCc1cc(S(=O)(=O)Cc2nc3c(Cl)ccc(Cl)c3o2)c(O)nc1C,0.205,–
CCc1cc(CCc2nc3cccc(Cl)c3o2)c(=S)[nH]c1C,0.029,–
CCc1cc(CCC2=NC3CCCCC3O2)c(=O)[nH]c1C (stereo not drawn),0.058,–
CCc1cc(/C=C/c2nc3ccccc3o2)c(O)nc1C,5.9,–
Cc1nc(O)c(CCc2nc3ccccc3o2)cc1-c1ccccc1,1.1,–
CCc1cc(CCc2cc3ccccc3o2)c(O)nc1C,0.13,–
CCc1cc(OCc2nc3ccccc3o2)c(=O)[nH]c1C,0.191,half-life [6]: 12 min
CCc1cc(CCc2nc3ccccc3o2)c(O)nc1C,0.023,half-life [6]: 218 min; Unbound [4]: 4%; Kd [5]: 21.6 µM; IC95 [1]: 0.1 µM
CCc1cc(CCc2nc3ccc(F)cc3o2)c(O)nc1C,0.442,–
CCc1cc(CCc2nc3c(Cl)cccc3o2)c(O)nc1C,0.062,Unbound [4]: 3%; Kd [5]: 17.6 µM; IC95 [1]: 0.1 µM
CCc1cc(CNc2nc3ccccc3o2)c(O)nc1C,1.25,IC95 [1]: 10 µM
CCc1cc(CCc2nc3cccc(F)c3o2)c(O)nc1C,0.037,Unbound [4]: 1.4%; Kd [5]: 8.16 µM
CCc1cc(CCc2ccccn2)c(O)nc1C,260,–
CCc1cc(CCc2nc3c(C)ccc(C)c3o2)c(=O)[nH]c1C,0.028,–
CCc1cc(CCc2nc3cccc(C)c3o2)c(=O)[nH]c1C,0.04,–
CCc1cc(CCC(=O)Nc2ccccc2O)c(=O)[nH]c1C,5.4,–
CCc1cc(CCCc2nc3ccccc3o2)c(O)nc1C,16,–
CCc1cc(Cc2nc3ccccc3o2)c(O)nc1C,45,–
CCCc1cc(CCc2nc3ccccc3o2)c(O)nc1C,0.083,–

Structure (SMILES),IC50 [2] [µM],also measured
CCc1cc(NCc2nc3ccccc3o2)c(O)nc1C,–,half-life [6]: 35 min; IC95 [1]: 0.8 µM
Cc1[nH]c(=O)c(CCc2nc3ccccc3o2)cc1C(N)=O,41.5,–
CCc1cc(CCc2nc3c(F)ccc(F)c3o2)c(S)nc1C,–,IC95 [1]: 0.2 µM
CCc1cc(CCc2nc3cccc(Cl)c3o2)c(S)nc1C,–,IC95 [1]: 0.2 µM
CCc1cc(CCc2nc3cccc(Cl)c3o2)c(O)nc1C,0.039,Unbound [4]: 0.7%; Kd [5]: 4.16 µM; IC95 [1]: 0.1 µM
CCc1cc(CCc2nc3c(C)cccc3o2)c(=O)[nH]c1C,0.033,–
CCc1cc([S+]([O-])Cc2nc3c(Cl)ccc(Cl)c3o2)c(O)nc1C (stereo not drawn),1.4,–
CCc1cc(CCc2ncc(-c3ccccc3)o2)c(O)nc1C,0.385,–
COCc1cc(CCc2nc3ccccc3o2)c(=O)[nH]c1C,2.1,–
CCc1cc(OCc2nc3c(Cl)ccc(Cl)c3o2)c(=O)[nH]c1C,0.088,half-life [6]: 11 min
Cc1nc(O)c(CCc2nc3ccccc3o2)cc1N(C)C,1.85,–
CCc1cc(CCc2nc3c(F)cccc3o2)c(O)nc1C,0.015,Unbound [4]: 4%; Kd [5]: 24 µM; IC95 [1]: 0.05 µM
CCc1cc(CCc2ccc3ccccc3n2)c(O)nc1C,2.45,–
CCc1cc(CCc2nc3cccc(F)c3o2)c(S)nc1C,–,IC95 [1]: 0.2 µM
CCc1cc(CCc2nc3c(F)ccc(F)c3o2)c(O)nc1C,0.014,Unbound [4]: 3%; Kd [5]: 18.2 µM; IC95 [1]: 0.05 µM
CCc1cc(CCc2nc3c(Cl)ccc(Cl)c3o2)c(O)nc1C,–,Unbound [4]: 0.1%; Kd [5]: 0.76 µM; IC95 [1]: 0.05 µM
CCc1cc(CCc2ccc3ccccc3c2)c(=O)[nH]c1C,8.4,–
CCc1cc(NCc2nc3c(Cl)ccc(Cl)c3o2)c(O)nc1C [L-697661],0.02,half-life [6]: 17 min; Unbound [4]: 0.4%; IC95 [1]: 0.1 µM
Cc1cc(CCc2nc3ccccc3o2)c(O)nc1C,0.17,–
CCc1cc(CCc2nc3ccccc3o2)c(S)nc1C,0.024,IC95 [1]: 0.2 µM
CCc1cc(/C=C\c2nc3ccccc3o2)c(=O)[nH]c1C,3,–
CCc1cc(OCc2nc3c(Cl)ccc(Cl)c3o2)c(O)nc1C,–,IC95 [1]: 0.2 µM
Cc1nc(O)c(CCc2nc3ccccc3o2)cc1C#N,0.31,–
